The record followed here is ChEMBL document CHEMBL2169874, “Design, synthesis, and pharmacological evaluation of novel hybrid compounds to treat sickle cell disease symptoms. part II: furoxan derivatives” (J Med Chem, 2012).

The structures appear in SMILES notation. Active and inactive are the calls of the source. No cut-off for these calls is given here.

Data set [1] concerns Mus musculus. Put plainly: Antinociceptive activity in Swiss albino mouse assessed as inhibition of acetic-acid induced abdominal constriction at 100 umol/kg, po administered 1 hr prior to acetic-acid challenge measured after 10 mins relative to vehicle-treated control. The format is functional. As to conditions: Abdomen. Summed up:
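Mice dosed orally at 100 μmol/kg as a suspension in 5% arabic gum in saline. 0.6% acetic acid (0.1 mL/10 g) given ip 1 h later. Starting 10 min after injection, constrictions per animal counted for 20 min. Vehicle controls received an equal volume. Expressed as % inhibition vs vehicle group; mean ± SEM, 10 animals per group; Student's t test.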

Data set [2] in a line: Induction of nitrite release at 10^-4 M after 1 hr by Griess method in presence of L-cysteine. The format is physicochemical. As to conditions: 100 µM.
Data set [3] relates to Mus musculus. The experiment in a line: Mutagenicity in Swiss mouse assessed as micronucleated reticulocytes in peripheral blood at 100 mg/kg, po after 30 hrs by micronucleus test. The format is toxicity, organism-based. Further details: dose 100 mg/kg, route oral. To be noted: in vivo. In outline:
(§1)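 Swiss mice of both sexes (25−30 g), 10 per group, gavaged at 25, 50 or 100 mg/kg. Negative control: 1% CMC/0.2% Tween by gavage; positive control: cyclophosphamide 50 mg/kg ip. Blood collected 30 h later, slides prestained with acridine orange. 1000 reticulocytes scored per animal for micronucleated cells; mean with SD.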

The test system of data set [4] is Mus musculus. Put plainly: Mutagenicity in Swiss mouse assessed as micronucleated reticulocytes in peripheral blood at 50 mg/kg, po after 30 hrs by micronucleus test. The format is toxicity, organism-based. Further details: dose 50 mg/kg, route oral. To be noted: in vivo. Summed up: as §1
In data set [5] the test system is Mus musculus. The experiment in a line: Mutagenicity in Swiss mouse assessed as micronucleated reticulocytes in peripheral blood at 25 mg/kg, po after 30 hrs by micronucleus test. Format: toxicity, organism-based. Details: dose 25 mg/kg, route oral. To be noted: in vivo. In outline:
as §1

The test system of data set [6] is K562. The experiment in a line: Upregulation of gamma-globin mRNA expression in human K562 cells at 5 uM after 24 to 96 hrs by qRT-PCR analysis relative to control. The format is functional, cell-based. Summed up:
(§2)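 K562 cells in DMEM with 10% FBS, penicillin/streptomycin, 37 °C, 5% CO2, seeded at 1 × 10^7 cells/100 mL. Treated at 5−100 μM for 24, 48, 72 or 96 h. γ-globin mRNA by SYBR Green qRT-PCR, normalized to β-actin and GAPDH, vs vehicle control (DMSO, or water for HU). Mean ± SEM, n = 5; ANOVA with Dunnett's test.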

Data set [7] concerns K562. Put plainly: Upregulation of gamma-globin mRNA expression in human K562 cells at 100 uM after 96 hrs by qRT-PCR analysis relative to control. The format is functional. Summed up: as §2
Data set [8] relates to K562. The experiment in a line: Upregulation of beta-soluble guanilate cyclase mRNA expression in human K562 cells at 5 and 30 uM from 24 to 96 hrs by qRT-PCR analysis relative to control. Format: functional, cell-based. In outline:
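K562 cells in DMEM with 10% FBS, penicillin/streptomycin, 37 °C, 5% CO2, seeded at 1 × 10^7 cells/100 mL. Treated at 5 or 30 μM for 24, 48, 72, 96 h. β-sGC mRNA by SYBR Green qRT-PCR, normalized to β-actin and GAPDH, vs DMSO control. Mean ± SEM, n = 5; Mann−Whitney test.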

Data set [9] deals with K562. The experiment in a line: Upregulation of gamma-globin mRNA expression in human K562 cells at 5 uM after 96 hrs by qRT-PCR analysis relative to control. Format: functional. Summed up: as §2
Data set [10] concerns K562. Put plainly: Upregulation of gamma-globin mRNA expression in human K562 cells at 5 uM after 24 hrs by qRT-PCR analysis relative to control. The format is functional, cell-based. In outline:
as §2

Regarding `O=C(OCc1c(-c2ccccc2)no[n+]1[O-])c1cc(N2C(=O)c3ccccc3C2=O)ccc1O`, the inhibition result in the data set with Mus musculus [1] is “inactive”. Also, in data set [2], the Activity came to 10.6%.
The matching figures for `O=C(OCc1c(-c2ccccc2)no[n+]1[O-])c1ccccc1N1C(=O)c2ccccc2C1=O`: “inactive” and 9.7%.
Take `O=C1c2ccccc2C(=O)N1c1ccc(S(=O)(=O)NCCOc2no[n+]([O-])c2S(=O)(=O)c2ccccc2)cc1`: the inhibition in vivo at 100 µmol/kg in the data set with Mus musculus [1] turned out to be 36%. The Activity in [2] was 28.1%.
With `O=C1c2ccccc2C(=O)N1Cc1c(-c2ccccc2)no[n+]1[O-]`, in the data set on Mus musculus [1], the inhibition result was “inactive”. Also, the Activity in [2] was found to be 14.8%.
Take `Cc1c(N(C)CS(=O)(=O)O)c(=O)n(-c2ccccc2)n1C`: in the data set on Mus musculus [1], the inhibition result is “Active”.
Take `O=C(NCCOc1no[n+]([O-])c1S(=O)(=O)c1ccccc1)c1ccc(N2C(=O)c3ccccc3C2=O)cc1`: in the data set on Mus musculus [1], the inhibition entry is “inactive”. In addition, the Activity in data set [2] stood at 28.2%.
On to `O=[N+]([O-])O[C@H]1CO[C@H]2[C@@H]1OC[C@H]2O[N+](=O)[O-]` [ISOSORBIDE DINITRATE], for which the Activity in [2] came to 11.6%.
For `NC(=O)NO` [HYDROXYUREA], the Activity turned out to be 33.7 in the data set on Mus musculus [3], 15 in the data set with Mus musculus [4] and 9.9 in the data set on Mus musculus [5]. The outcome with K562 [6] was inactive. In addition, the “fold change (FC)” value with K562 [7] is 1.77. Also, the inhibition result in the data set on Mus musculus [1] was “inactive”.
For the compound `O=C(OCc1c(-c2ccccc2)no[n+]1[O-])c1cccc(N2C(=O)c3ccccc3C2=O)c1`, the inhibition result with Mus musculus [1] is “inactive”. For the same compound, the Activity in data set [2] was 13.2%.
In the case of `O=C1c2ccccc2C(=O)N1CCOc1c(S(=O)(=O)c2ccccc2)no[n+]1[O-]`, the Activity in the data set with Mus musculus [3] turned out to be 6.7; in the data set with Mus musculus [4], 5.5; with Mus musculus [5], 4; in data set [2] it was 9.5%. In addition, the outcome with K562 [8] was inactive. Moreover, the “fold change (FC)” value with K562 [9] stood at 2.8. The result in the data set on K562 [10] was Active. For the same compound, the inhibition in vivo at 100 µmol/kg in the data set on Mus musculus [1] came to 43%.
